Screening data as filed in PubChem.
This is a sample that favours compounds with a hit; in the whole collection about 3.7% have one here.
KCNK3 block = human KCNK3 channel inhibition, primary screen; O14649; CHO-KCNK3 thallium flux, FluxOR fluorescence; active compounds read low; hit rate 0.84% among 340,000; B-score at 10 µM;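 active = B-score under library mean minus 4 SD, starting fluorescence ratio at most library mean plus 5 SD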;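 also: more negative B-score means stronger inhibition of thallium flux through KCNK3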
KCNQ1 pot = potentiates or activates the human KCNQ1 potassium channel. hit rate 0.35% among 310,000. P51787. B-score at 10 µM. CHO-K1 KCNQ1, thallium flux FluxOR fluorescence; active compounds read high. AID 2648;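 active = fluorescence ratio B-score, a plate-corrected score, at least three library SD, with initial intensity B-score within 5 SD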
Target sequence (P51787 whole entry, looked up): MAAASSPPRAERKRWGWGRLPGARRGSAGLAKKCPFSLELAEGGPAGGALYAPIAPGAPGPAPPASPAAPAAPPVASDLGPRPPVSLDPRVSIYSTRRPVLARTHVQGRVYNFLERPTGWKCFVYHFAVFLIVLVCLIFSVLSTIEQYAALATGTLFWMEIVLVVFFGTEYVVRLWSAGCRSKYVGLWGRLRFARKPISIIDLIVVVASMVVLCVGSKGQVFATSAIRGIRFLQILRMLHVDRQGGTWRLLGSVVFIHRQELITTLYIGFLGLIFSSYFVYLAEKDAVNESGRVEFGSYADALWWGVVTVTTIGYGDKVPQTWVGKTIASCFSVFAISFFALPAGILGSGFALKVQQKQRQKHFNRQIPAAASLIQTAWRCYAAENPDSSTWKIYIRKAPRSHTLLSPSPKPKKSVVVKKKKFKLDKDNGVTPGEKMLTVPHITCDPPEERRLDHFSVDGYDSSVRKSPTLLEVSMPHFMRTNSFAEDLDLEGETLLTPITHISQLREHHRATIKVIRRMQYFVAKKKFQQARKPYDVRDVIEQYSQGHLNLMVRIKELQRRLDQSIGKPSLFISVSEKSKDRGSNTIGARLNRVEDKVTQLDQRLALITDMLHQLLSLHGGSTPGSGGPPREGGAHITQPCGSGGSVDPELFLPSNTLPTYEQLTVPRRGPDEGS
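Assay system: CHO-K1 cells stably expressing KCNQ1; Medium: assay buffer with matched DMSO; Also added: K+/Tl+ depolarizing stimulus; Dosing: single dose; Timing: dye 90 min, compound 20 min, room temperature; Measured by: kinetic FluxOR thallium fluorescence, 10-s 1-Hz baseline, 110-s post-stimulus read; Read-out: peak-minus-minimum fluorescence over initial fluorescence, negative-control normalized, B-scored.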
Kir21 block = inhibitors of mouse Kir2.1 inward-rectifier potassium channel | P35561 | HEK293-Kir2.1, FluxOR thallium flux fluorescence; active compounds read low | B-score at 10 µM | hit rate 0.85% among 310,000 | AID 1672;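 active = fluorescence ratio B-score at or below minus 3 SD of library scores, with starting-brightness B-score within 2 SD, cut at about -4.2 in these data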;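 also: channel flux triggered by added potassium and thallium sulfate stimulus; B-score of peak minus minimum fluorescence over baseline after thallium stimulus; more negative B-score means stronger Kir2.1 block with less thallium influx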
KCNK9 inh = blocks the human KCNK9 two-pore domain potassium channel. AID 488922. HEK293 KCNK9, FluxOR thallium flux fluorescence; active compounds read low. hit rate 1.2% among 310,000. B-score at 10 µM. Q9NPC2;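 active = ratio B-score over 3 SD below the library mean, with starting fluorescence within 5 SD of its mean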;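 also: negative B-score means less thallium flux so channel inhibition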
KCNQ1 block = blocks the human KCNQ1 potassium channel; P51787; CHO-K1 KCNQ1, FluxOR thallium flux fluorescence; active compounds read high; B-score at 10 µM; hit rate 1.3% among 310,000;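 active = compounds whose thallium flux B-score, printed positive for inhibition, exceeds three library SD while starting fluorescence stays within three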;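 also: channel opened by potassium depolarization with thallium stimulus after 20 min compound exposure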
hERG rescue = compounds protecting human hERG from proarrhythmic drug block; hit rate 0.51% among 310,000; activation (rescue from dofetilide block), less the hit threshold, % at 10 µM; AID 1511; Q12809; CHO-hERG, FluxOR thallium flux, dofetilide IC70 present;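 active = activation above the mean of controls blocked by dofetilide plus 5 SD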;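 also: thallium influx through hERG after potassium depolarization seen as dye fluorescence rise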
Numbers without * were called inactive; i = inactive; / = no result given.

SMILES | KCNK3 block | KCNQ1 pot | Kir21 block | KCNK9 inh | KCNQ1 block | hERG rescue
CC(C)(C)c1cc(CCC(=O)NNC(=S)NC(=O)c2ccccc2)cc(C(C)(C)C)c1O | i | 36* | 0.07 | i | i | -8
Cc1cc(NC(=O)CSc2nc(-c3ccccc3Cl)nc3c2c(=O)n(C)c(=O)n3C)no1 | i | i | -0.01 | i | i | 5.4*
COCC(=O)N(C)C[C@H]1N[C@@](C)(C(=O)OC)[C@H]2C(=O)N(Cc3ccccc3)C(=O)[C@@H]12 | i | / | / | / | / | /
COc1ccc(OC)c(NC(=O)NCCCCc2ccccc2)c1 | i | i | 0.13 | i | i | -3
Cc1ccc(S(=O)(=O)N2CCN(C3CC(=O)N(Cc4ccccc4)C3=O)CC2)cc1C (stereo unspecified) | i | i | 0.9 | i | i | -6
CCN(C/C=C/c1ccccc1OC)Cc1ccccc1 | i | i | -4.8* | i | i | 1
CCOC(=O)C1CCN(C(=O)c2cc3c(=O)n4ccccc4nc3n2C)CC1 | i | i | 0.56 | i | i | -6
COc1ccc(CCN(C)CC(O)c2ccccc2)cc1OC (stereo unspecified) | i | i | -1.2 | i | i | -12
COc1ccc(NC(=O)C2Cc3ccccc3O/C2=N\O)cc1 (stereo unspecified) | i | i | 1.4 | i | i | -4
Cc1cc(Cl)c(OCCOCCN2CCC(C)CC2)c(Br)c1 | i | i | -5.2* | i | i | -8
C=C[C@]1(C)C=C2CCC3[C@](C)(CCC[C@@]3(C)C(=O)O)C2CC1 (stereo partly specified) | i | 9* | 1.4 | i | i | 0
O=C(Nc1ccccc1N1CCOCC1)c1ccccc1NS(=O)(=O)c1ccc(F)cc1 | i | i | 0.05 | i | i | -15
COc1ccc(NC(=O)CNC(=O)C23CC4CC(CC(C4)C2)C3)c(OC)c1 | i | i | -2 | i | i | -15
COc1ccccc1CNCC(=O)Nc1ccccc1-n1cccc1 | i | i | -4.5* | i | i | -12
CC(C)CNC(=S)NC(=O)c1ccc(Cl)cc1Cl | i | 10* | -1.6 | i | i | -10
Cc1ccc2[nH]c(O)c(N=NC(N)=S)c2c1 | i | i | -0.08 | i | i | -8
Cn1c(C=O)c(C#Cc2ccccc2)c2ccccc21 | i | / | / | / | / | /
COc1cccc(Oc2nccc(N(C)C)c2C#N)c1 | i | i | -2.9 | i | i | -3
Cc1cc(NS(=O)(=O)c2ccc(NC(=O)CCSc3ccc(F)cc3)cc2)nc(C)n1 | i | i | 0.41 | i | i | -7
CCOC(=O)C1=C(C)N=C2SC(C(=O)OC)=CC(=O)N2C1c1ccc(F)cc1 (stereo unspecified) | i | i | -5.4* | i | i | -13
CC(C)N1CCc2c(sc(NC(=O)c3ccc(S(=O)(=O)N4CCc5ccccc54)cc3)c2C(N)=O)C1 | i | i | 0.04 | i | 17* | -25
CC(=O)C1=C(c2cccc([N+](=O)[O-])c2)N(C(C)=O)n2c(C)nnc2S1 | i | i | -1.1 | i | 7* | -17
CCCCN(C(=O)Cc1coc2cc(C)c(C)cc12)c1c(N)n(Cc2ccccc2)c(=O)[nH]c1=O | i | i | 0.02 | i | i | -12
Cc1ccc(C(=O)CSc2nc3ccccc3c(=O)n2-c2ccccc2)s1 | i | i | -0.44 | i | i | -3
C#CCN(CC=C)C(=O)c1ccc(OC2CCN(S(=O)(=O)N(C)C)CC2)cc1 | i | i | 0 | i | i | -9
SMILES | KCNK3 block | KCNQ1 pot | Kir21 block | KCNK9 inh | KCNQ1 block | hERG rescue
Cc1ccccc1NC(=S)N(CCc1c(C)[nH]c2ccc(F)cc12)Cc1ccncc1 | i | i | -2.6 | i | i | -11
Cc1ccc(Sc2ncccc2COC(=O)Nc2c(C)cccc2C)cc1 | i | i | -4.6* | i | i | -6
CC[n+]1c(/C=C/c2ccc(OC(C)=O)c(OC)c2)ccc2ccccc21 | i | i | -0.05 | i | i | -11
CCN(c1ccccc1)S(=O)(=O)c1ccc(NC(=S)NC(=O)c2ccc(Br)o2)cc1 | i | 12* | -0.54 | i | i | 11*
COc1ccc(C(O)(C2CCCCC2)C(CN2CCOCC2)c2ccccc2)cc1 (stereo unspecified) | i | i | -0.02 | i | i | -13
COCCOC(=O)C1=C(N)OC2=C(C(=O)CC(C)(C)C2)C1c1cccnc1 (stereo unspecified) | i | i | 1.3 | i | i | 5.2*
Cc1nnc(SCC(=O)N(Cc2ccccc2)C(C)(C)C)[nH]c1=O | i | i | -1.5 | i | i | -5
CCCn1nc(C(=O)N2CCc3ccccc32)c2ccccc2c1=O | i | / | / | / | / | /
